The source made the active and inactive calls.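 How the source made its calls, unless noted: active means viability loss from added drug above about 55%, and viability with drug at most 40%, in both replicates (limit read from the data, passing the limit was not always enough); inconclusive means both conditions met in only one replicate; inactive means neither replicate meets both conditions.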
Assays:
[1] = reduced viability of SK-BR-3 breast cancer cells – cell-based, 24 h, human, pilot screen (AID 572;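 active means viability at or below 10% of carrier control in both of two separate runs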;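 further: compound exposure lasted between 18 and 24 h rather than exactly 24 h; 100% = carrier-treated control wells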); conditions: SK-BR-3 viability, CellTiter-Glo luminescence, at 10 µM, stronger effect = lower value
[2] = HUVEC growth inhibition – cell-based, human, primary screen (AID 575;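 active means viability at or below 30% in both replicate assays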;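 further: 100% = median of untreated cell wells with 0.1% DMSO on each plate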); conditions: HUVEC proliferation, CellTiter-Glo luminescence, 72 h; at 10 µM; stronger effect = lower value
Procedure, shortened: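 material = primary HUVEC, no more than 12 passages | input = 1250 cells per well | controls = vehicle and MePR control wells | measured by = CTG luminescence | times = 72 h compound incubation | format = collagen-coated 384-well format | read-out = % viability vs DMSO wells | doses = single 10 µM dose, 0.1% DMSO, from 5x medium stock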

[3] = H69AR cell proliferation blockers – human, duplicate replicates, primary screen (AID 580;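 active means viability at or under a set limit in both replicates, limit being median viability minus 3 SD, cut at about 48% in these data, passing the limit was not always enough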;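 further: 100% = mean luminescence of untreated wells and 0% = no signal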); conditions: H69AR lung tumor cells viability, ATP luminescence, 72 h; at 10 µM; stronger effect = lower value
[4] = MRP1 drug-resistance reversers in H69AR cells – cell-based, doxorubicin co-treatment, pilot screen (AID 601); conditions: CellTiter-Glo, 72 h, at 10 µM; for differential viability (reversal): stronger effect = higher value
[5] = yeast transport mutant growth inhibition pilot in 384-well plates, post-Golgi transport modulator project (AID 636; in the data active means inhibition above about 31%); conditions: absorbance 615 nm, about 18 h, stronger effect = higher value
[6] = growth suppression of yeast trafficking mutant, preliminary HTS, modulators of trafficking downstream of Golgi apparatus project, 1536-format plate, OD 615 nm (AID 637; in the data active means inhibition above about 30%); conditions: yeast transport mutant growth, absorbance 615 nm, 18 h; stronger effect = higher value
[7] = H69AR cells + 2 uM doxorubicin, measured here: viability with 2 uM doxorubicin, stronger effect = lower value
[8] = H69AR cells, compound alone cytotoxicity

Cc1oc2c(c1C(=O)NCc1ccccc1)CCCC2
viability [1]: 81% (inactive)
viability [2]: 97% (inactive)
viability [3]: 107% (inactive)
differential viability (reversal) ([4]; H69AR cells + 2 uM doxorubicin): 8.32% (inactive)
viability [4, 7]: 99%
viability [4, 8]: 107%
inhibition [5]: -4.93% (inactive)
inhibition [6]: -1.64% (inactive)

CCn1cc(C2Nc3ccccc3C(=O)N2O)c(C)n1 (centres undefined)
viability [1]: 93% (inactive)
viability [2]: 126% (inactive)
viability [3]: 90% (inactive)
differential viability (reversal) ([4]; H69AR cells + 2 uM doxorubicin): -0.465% (inactive)
viability [4, 7]: 90.5%
viability [4, 8]: 90%
inhibition [5]: -5.27% (inactive)
inhibition [6]: -2.91% (inactive)

CCN(CC)CCOC(=O)C(c1ccccc1)c1ccccc1
viability [1]: 81% (inactive)
viability [2]: 81.1% (inactive)
viability [3]: 101% (inactive)
differential viability (reversal) ([4]; H69AR cells + 2 uM doxorubicin): 7.5% (inactive)
viability [4, 7]: 93.2%
viability [4, 8]: 101%
inhibition [5]: -4.81% (inactive)
inhibition [6]: 1.67% (inactive)

COc1cccc(-c2nnn(CC(=O)O)n2)c1
viability [1]: 149% (inactive)
viability [2]: 100% (inactive)
viability [3]: 91% (inactive)
differential viability (reversal) ([4]; H69AR cells + 2 uM doxorubicin): 1.7% (inactive)
viability [4, 7]: 89.3%
viability [4, 8]: 91%
inhibition [5]: -1.43% (inactive)
inhibition [6]: 1.97% (inactive)

O=C(NC1CCS(=O)(=O)C1)OC1CCCCC1 (centres undefined)
viability [1]: 75% (inactive)
viability [2]: 111% (inactive)
viability [3]: 93.4% (inactive)
differential viability (reversal) ([4]; H69AR cells + 2 uM doxorubicin): -10.9% (inactive)
viability [4, 7]: 104%
viability [4, 8]: 93.4%
inhibition [5]: -0.82% (inactive)
inhibition [6]: 1.82% (inactive)

O=C(NCCN1CCOCC1)c1ccc(CS(=O)(=O)Cc2ccccc2F)o1
viability [1]: 59% (inactive)
viability [2]: 102% (inactive)
viability [3]: 108% (inactive)
differential viability (reversal) ([4]; H69AR cells + 2 uM doxorubicin): 0.59% (inactive)
viability [4, 7]: 107%
viability [4, 8]: 108%
inhibition [5]: -3.84% (inactive)
inhibition [6]: 1.64% (inactive)

Cn1nc(C(C)(C)C)cc1C(=O)NCc1ccc(N2CCCC2=O)cc1
viability [1]: 87% (inactive)
viability [2]: 15.1% (active)
viability [3]: 99% (inactive)
differential viability (reversal) ([4]; H69AR cells + 2 uM doxorubicin): -3.59% (inactive)
viability [4, 7]: 103%
viability [4, 8]: 99%
inhibition [5]: -5.34% (inactive)
inhibition [6]: 0.91% (inactive)

COCCN(Cc1cc2cc3c(cc2n2nnnc12)OCO3)C(=O)c1ccccc1F
viability [1]: 94% (inactive)
viability [2]: 113% (inactive)
viability [3]: 101% (inactive)
differential viability (reversal) ([4]; H69AR cells + 2 uM doxorubicin): 2.13% (inactive)
viability [4, 7]: 99.3%
viability [4, 8]: 101%
inhibition [5]: -6.35% (inactive)
inhibition [6]: -7.27% (inactive)

CCN(CC)CCNC(=O)c1ccc(N2CCCCC2)c(NS(=O)(=O)c2ccc(C)cc2)c1
viability [1]: 81% (inactive)
viability [2]: 18.5% (active)
viability [3]: 76.6% (inactive)
differential viability (reversal) ([4]; H69AR cells + 2 uM doxorubicin): 2.53% (inactive)
viability [4, 7]: 74.1%
viability [4, 8]: 76.6%
inhibition [5]: -6.13% (inactive)
inhibition [6]: 7.21% (inactive)

Cn1c(=O)[nH]c(=O)c2c1nc(N1CCc3ccccc3C1)n2CCSc1nc2ccccc2s1
viability [1]: 72% (inactive)
viability [2]: 79.5% (inactive)
viability [3]: 75.2% (inactive)
differential viability (reversal) ([4]; H69AR cells + 2 uM doxorubicin): 1.51% (inactive)
viability [4, 7]: 73.7%
viability [4, 8]: 75.2%
inhibition [5]: -5.48% (inactive)
inhibition [6]: 2.9% (inactive)

COc1ccc(OCCOC(=O)c2cccc(-n3cnnn3)c2)cc1
viability [1]: 90% (inactive)
viability [2]: 107% (inactive)
viability [3]: 100% (inactive)
differential viability (reversal) ([4]; H69AR cells + 2 uM doxorubicin): 7.56% (inactive)
viability [4, 7]: 92.6%
viability [4, 8]: 100%
inhibition [5]: -8.36% (inactive)
inhibition [6]: 1.64% (inactive)

CCC(=O)Oc1ccc(C/C(=N\O)c2ccc(O)cc2O)o1
viability [1]: 85% (inactive)
viability [2]: 90.6% (inactive)
viability [3]: 52.5% (inactive)
differential viability (reversal) ([4]; H69AR cells + 2 uM doxorubicin): -33% (inactive)
viability [4, 7]: 85.5%
viability [4, 8]: 52.5%
inhibition [5]: 3.01% (inactive)
inhibition [6]: 13.8% (inactive)

O=C(CN1CCC(n2nnc3ccccc32)CC1)Nc1ccc2c(c1)CCC2
viability [1]: 64% (inactive)
viability [2]: 92% (inactive)
viability [3]: 89.3% (inactive)
differential viability (reversal) ([4]; H69AR cells + 2 uM doxorubicin): 1.24% (inactive)
viability [4, 7]: 88.1%
viability [4, 8]: 89.3%
inhibition [5]: -8.63% (inactive)
inhibition [6]: 2% (inactive)
